One assay has as its system MCF7. Put plainly: Antiproliferative activity against human MCF7 cells assessed as cell viability at 10 uM measured after 72 hrs by MTS method. The class given is functional. Conditions: read-out: Activity. An outline of the steps: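 Single-concentration screen at 10 µM for 72 h. Log-phase cells plated at 5×10^3–6×10^3 per well for 24 h before dosing, five replicate wells. Viability measured by MTS: 10% MTS in fresh medium, 30 min or more at 37 °C in dark, absorbance 490 nm.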
(Tetrazolium dyes change colour on reduction, which living cells bring about.)

Another assay concerns PANC-1. The assay is described as follows: Antiproliferative activity against human PANC-1 cells assessed as cell viability measured after 72 hrs by MTS method. The class given is functional, cell-based. Conditions: PANC-1, 72 h. An outline of the steps:
(§1)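 Log-phase cells plated at 5×10^3–6×10^3 per well for 24 h, then given graded compound concentrations in fresh medium for 72 h, five replicate wells. Medium replaced with medium containing 10% MTS, 30 min or more at 37 °C in dark; OD 490 nm read. IC50 by nonlinear regression; mean ± SD of at least three experiments.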

Assay [1] can be described thus: Antiproliferative activity against human HCCLM3 cells assessed as cell viability measured after 72 hrs by MTS method. The class given is functional, cell-based. Conditions: HCCLM3, 72 h. An outline of the steps: as §1
A further assay deals with RKO. The assay is described as follows: Antiproliferative activity against human RKO cells assessed as cell viability measured after 72 hrs by MTS method. The class given is functional, cell-based. An outline of the steps:
as §1

Assay [2] addresses T1, Tubulin (Homo sapiens) (UniProt P68371+Q9H4B7+P0DPH7+P68366+Q13509+Q71U36+P04350+Q3ZCM7+P07437+P68363+Q9BQE3+Q6PEY2+Q13885+Q9BVA1+Q9BUF5). Put plainly: Inhibition of tubulin polymerization in human RKO cells assessed as fragmentation of microtubule at 1 uM measured 24 hrs by DAPI staining based immunoflourescence assay. Type of assay: cell-based. An outline of the steps:
(§2)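 RKO cells on coverslips (2.5×10^5 per well) incubated overnight, then treated for 24 h at 0.5 or 1 μM, DMSO, or 1 μM comparators. Fixed in cold methanol 10 min, permeabilized with 0.25% Triton X-100, blocked in 1% BSA at 4 °C overnight. Stained with anti-β-tubulin (1:100, 2 h RT) and Alexa Fluor 594 secondary (1:500, 1 h), nuclei with DAPI; imaged by fluorescence microscopy.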

For assay [3], the target named is T1, Tubulin (Homo sapiens). Put plainly: Inhibition of tubulin polymerization in human RKO cells assessed as morphology changed to fusiform at 1 uM measured 24 hrs by DAPI staining based immunoflourescence assay. Particulars: in the assay text read “changed to round from fusiform” for “changed to fusiform”. The class given is cell-based. An outline of the steps: as §2

A further assay is filed under the species Sus scrofa. Put plainly: Inhibition of pig tubulin polymerization at 10 uM measured every minute for 60 mins by microplate reader method. An outline of the steps:
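Kit assay with porcine tubulin (>97% pure) at 4 mg/mL in PIPES 80 mM, MgCl2 2 mM, EGTA 0.5 mM, pH 6.9, with GTP. Compound at 10 μM final (from 100 μM working solution) preincubated 5 min at 37 °C in a prewarmed plate before cold tubulin mix is added. A340 read every minute for 60 min at 37 °C.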

Another assay deals with PLC-PRF-5. Put plainly: Antiproliferative activity against human PLC-PRF-5 cells assessed as cell viability measured after 72 hrs by MTS method. Conditions: PLC-PRF-5, 72 h. Type of assay: functional, cell-based. An outline of the steps:
as §1

In a further assay the test system is SK-BR-3. The assay is described as follows: Antiproliferative activity against human SK-BR-3 cells assessed as cell viability measured after 72 hrs by MTS method. Particulars: SK-BR-3, 72 h. The class given is functional, cell-based. An outline of the steps:
as §1

A further assay concerns A549. Put plainly: Antiproliferative activity against human A549 cells assessed as cell viability measured after 72 hrs by MTS method. The class given is functional, cell-based. Particulars: A549, 72 h. An outline of the steps:
as §1

The next assay concerns NCI-H460. Put plainly: Antiproliferative activity against human NCI-H460 cells assessed as cell viability measured after 72 hrs by MTS method. Type of assay: functional, cell-based. Conditions: NCI-H460, 72 h. An outline of the steps: as §1
Another assay concerns BT-474. The assay is described as follows: Antiproliferative activity against human BT-474 cells assessed as cell viability measured after 72 hrs by MTS method. The class given is functional, cell-based. Particulars: BT-474, 72 h. An outline of the steps:
as §1

The next assay relates to SW480. The assay is described as follows: Antiproliferative activity against human SW480 cells assessed as cell viability measured after 72 hrs by MTS method. Type of assay: functional, cell-based. Conditions: SW480, 72 h. An outline of the steps:
as §1

The next assay relates to SW-620. The assay is described as follows: Antiproliferative activity against human SW-620 cells assessed as cell viability measured after 72 hrs by MTS method. Type of assay: functional, cell-based. Particulars: SW-620, 72 h. An outline of the steps:
as §1

In ChEMBL document CHEMBL4819012, “Discovery of novel 2-aryl-3-sulfonamido-pyridines (HoAns) as microtubule polymerization inhibitors with potent antitumor activities” (Eur J Med Chem, 2021) one finds viability, IC50 and inhibition data, which are given here for 41 molecules.

Calls of active or inactive are those of the source. The calls are words filed in the database; no cut-off is given here. A value given as a limit tells only on which side of the number the result lay.

As a reminder, the IC50 is the midpoint of a concentration-inhibition curve.

Turning to `COc1ccc(S(=O)(=O)Nc2cccnc2-c2cccc(OC)c2OC)cc1`, in the assay on MCF7, the viability at 10 µM was more than 70%.
Still for that read-out and setting: as for `COc1ccc(S(=O)(=O)Nc2cccnc2-c2cccc3c2oc2ccccc23)cc1`, the figure is more than 70%; as for `COc1ccc(S(=O)(=O)Nc2cccnc2-c2cc(OC)c(OC)c(OC)c2)cc1`, more than 70%; as for `COc1ccc(S(=O)(=O)Nc2cccnc2-c2ccc(OCc3ccccc3)cc2)cc1`, more than 70%.
The same measure, in the same setting: under `COc1ccc(S(=O)(=O)Nc2cccnc2-c2ccc(O)cc2)cc1` stands more than 70%; under `COc1ccc(S(=O)(=O)Nc2cccnc2-c2ccccc2O)cc1`, more than 70%.
With `N#Cc1ccc(-c2ncccc2NS(=O)(=O)c2ccc(C(F)(F)F)cc2)cc1F`, the concentration for half-maximal inhibition (IC50) (in the assay with PANC-1; in assay [1]; in the assay on RKO) was more than 10 µM each time.
On to `COc1ccc(S(=O)(=O)Nc2cccnc2-c2ccncc2)cc1`, for which the viability at 10 µM in the assay on MCF7 was more than 70%.
`Cc1ccc(S(=O)(=O)Nc2cccnc2-c2ccc(C#N)c(F)c2)cc1`: the half-inhibitory concentration (IC50) in the assay on PANC-1 was more than 10 µM; in assay [1], more than 10 µM; in the assay with RKO it was 9.21 µM. The viability at 10 µM in the assay on MCF7 is more than 70%.
Consider `CC(=O)O[C@H]1C(=O)[C@@]2(C)[C@H]([C@H](OC(=O)c3ccccc3)[C@]3(O)C[C@H](OC(=O)[C@H](O)[C@@H](NC(=O)c4ccccc4)c4ccccc4)C(C)=C1C3(C)C)[C@]1(OC(C)=O)CO[C@@H]1C[C@@H]2O`, for which the inhibition entry at Tubulin (Homo sapiens) [2], at Tubulin (Homo sapiens) [3] and in the assay filed under Sus scrofa was “inactive” each time.
In the case of `COc1ccc(S(=O)(=O)Nc2cccnc2-c2c(OC)cccc2OC)cc1`, the viability at 10 µM with MCF7 was more than 70%.
Consider `COc1ccc(S(=O)(=O)Nc2cccnc2-c2cccc(OC)c2)cc1`, for which the viability at 10 µM in the assay on MCF7 is more than 70%.
As to `COc1ccc(S(=O)(=O)Nc2cccnc2-c2ccc([N+](=O)[O-])cc2)cc1`, the IC50 in the assay on PLC-PRF-5 is 5.3 µM; in the assay with PANC-1, 7.19 µM; in the assay with SK-BR-3, 6.31 µM; in the assay with A549, more than 10 µM; in the assay on NCI-H460, more than 10 µM; with BT-474, more than 10 µM. Besides, the IC50 with SW480 stood at 3.85 µM; in assay [1], 7.6 µM; in the assay with RKO, 1.4 µM; in the assay with SW-620 it was 3.62 µM.
`COc1ccc(S(=O)(=O)Nc2cccnc2-c2cccc([N+](=O)[O-])c2)cc1`: in the assay on MCF7, the viability at 10 µM was more than 70%.
In the case of `N#Cc1ccc(-c2ncccc2NS(=O)(=O)c2ccccc2)cc1F`, the IC50 (in the assay with PANC-1; in [1]; with RKO) was more than 10 µM each time.
Turning to `COc1ccc(S(=O)(=O)Nc2cccnc2-c2ccnnc2)cc1`, in the assay with MCF7, the viability at 10 µM is more than 70%.
As to `COc1ccc(S(=O)(=O)Nc2cccnc2-c2ccc(C(F)(F)F)cc2)cc1`, the half-maximal inhibitory concentration (IC50) in the assay on PLC-PRF-5, in the assay on PANC-1, in the assay with SK-BR-3, with A549, with NCI-H460 and in the assay with BT-474 was more than 10 µM each time. Also, the half-inhibitory concentration (IC50) with SW480 is 9.21 µM; in assay [1] it was more than 10 µM; in the assay with RKO, 4.05 µM; with SW-620 it was 6.82 µM.
On to `N#Cc1ccc(-c2ncccc2NS(=O)(=O)c2ccc(Br)cc2)cc1F`, for which the 50% inhibitory concentration (IC50) (with PANC-1; in [1]; with RKO) was more than 10 µM each time. Besides, the viability at 10 µM with MCF7 is more than 70%.
In the case of `COc1ccc(S(=O)(=O)Nc2cccnc2-c2ccc3c(c2)OCO3)cc1`, in the assay with MCF7, the viability at 10 µM was more than 70%.
On the same count and under the same terms, under `COc1ccc(S(=O)(=O)Nc2cccnc2-c2cccc(N)c2)cc1` stands more than 70%.
The same measure, in the same setting: under `COc1ccc(S(=O)(=O)N(c2cccnc2-c2cc(OC)ccc2OC)S(=O)(=O)c2ccc(OC)cc2)cc1` stands more than 70%; under `COc1ccc(S(=O)(=O)N(c2cccnc2-c2ccc3c(c2)OCO3)S(=O)(=O)c2ccc(OC)cc2)cc1`, more than 70%.
Still for that read-out and setting: as for `COc1ccc(S(=O)(=O)Nc2cccnc2-c2cc(OC)ccc2OC)cc1`, the figure is more than 70%.
`COc1ccc(S(=O)(=O)Nc2cccnc2-c2ccccc2)cc1`: the IC50 in the assay with PLC-PRF-5, with PANC-1, in the assay with SK-BR-3, with A549, in the assay with NCI-H460 and in the assay with BT-474 was more than 10 µM throughout. The half-inhibitory concentration (IC50) in the assay with SW480 was more than 10 µM; in assay [1] it was more than 10 µM; with RKO it was 4.32 µM; in the assay with SW-620, 7.89 µM.
For `C=CCc1ccc(O)c(-c2ccc(O)c(CC=C)c2)c1` [HONOKIOL], the viability at 10 µM with MCF7 is more than 70%.
In the case of `N#Cc1ccc(-c2ncccc2NS(=O)(=O)c2ccc3ccccc3c2)cc1F`, the results for the IC50 (with PANC-1; in [1]; in the assay with RKO) were 10 µM, 8.87 µM and 2.92 µM, respectively.
For `COc1ccc(S(=O)(=O)Nc2cccnc2-c2cccc(O)c2)cc1`, the viability at 10 µM in the assay on MCF7 was more than 70%.
The same measure, in the same setting: under `COc1ccc(S(=O)(=O)Nc2cccnc2-c2cc(OC)cc(OC)c2)cc1` stands more than 70%.
On to `N#Cc1ccc(-c2ncccc2NS(=O)(=O)c2ccc(Cl)cc2)cc1F`, for which the IC50 (in the assay with PANC-1; in assay [1]; in the assay with RKO) was more than 10 µM throughout. Moreover, the viability at 10 µM in the assay with MCF7 is more than 70%.
For `COc1ccc(S(=O)(=O)Nc2cccnc2-c2ccc(C#N)cc2)cc1`, the IC50 amounted to 0.816 µM in the assay on PLC-PRF-5; 1.09 µM in the assay with PANC-1; 0.746 µM with SK-BR-3; 2.46 µM with A549; 1.5 µM in the assay on NCI-H460; 1.34 µM in the assay on BT-474. Also, the half-maximal inhibitory concentration (IC50) in the assay on SW480 was determined as 0.204 µM; in assay [1], 0.747 µM; in the assay with RKO, 0.259 µM; in the assay on SW-620, 0.607 µM.
`COc1ccc(S(=O)(=O)Nc2cccnc2-c2ccc(OC)c(OC)c2)cc1`: the viability at 10 µM in the assay on MCF7 was more than 70%.
Still for that read-out and setting: as for `COc1ccc(S(=O)(=O)Nc2cccnc2-c2ccc(N)cc2)cc1`, the figure is more than 70%; as for `COc1ccc(-c2ncccc2NS(=O)(=O)c2ccc(OC)cc2)cc1`, more than 70%.
Consider `COc1ccc(S(=O)(=O)Nc2cccnc2-c2cccnc2)cc1`, for which the viability at 10 µM with MCF7 is more than 70%.
Still for that read-out and setting: as for `COc1ccc(S(=O)(=O)Nc2cccnc2-c2ccc(OC)cc2OC)cc1`, the figure is more than 70%.
In the case of `COc1ccc(S(=O)(=O)Nc2cccnc2-c2ccc(C#N)c(F)c2)cc1OC`, the IC50 (in the assay with PANC-1; in assay [1]; in the assay with RKO) was more than 10 µM in each case.
In the case of `COc1ccc(S(=O)(=O)Nc2cccnc2-c2cccc(C#N)c2)cc1`, the viability at 10 µM with MCF7 was more than 70%.
In the case of `N#Cc1ccc(-c2ncccc2NS(=O)(=O)c2ccc(OC(F)(F)F)cc2)cc1F`, the IC50 (in the assay on PANC-1; in [1]; in the assay with RKO) was more than 10 µM in each case.
In the case of `COc1ccc(S(=O)(=O)Nc2cccnc2-c2ccccc2OC)cc1`, in the assay on MCF7, the viability at 10 µM was more than 70%.
Still for that read-out and setting: under `COc1ccc(S(=O)(=O)N(c2cccnc2-c2cccc(OC)c2OC)S(=O)(=O)c2ccc(OC)cc2)cc1` stands more than 70%; under `COc1ccc(S(=O)(=O)N(c2cccnc2-c2ccc(OC)cc2OC)S(=O)(=O)c2ccc(OC)cc2)cc1`, more than 70%.
